These results are taken from ChEMBL document CHEMBL3867440, “Hernandezine, a Bisbenzylisoquinoline Alkaloid with Selective Inhibitory Activity against Multidrug-Resistance-Linked ATP-Binding Cassette Drug Transporter ABCB1” (J Nat Prod, 2016).

By Ki is commonly meant the dissociation constant of the complex between target and ligand, obtained from inhibition or displacement. High values mean a looser hold on the target, low ones a stronger hold on the target.

The target in series [1] is T1, ATP-dependent translocase ABCB1 (Homo sapiens, UniProt P08183). Nature of the series: Binding affinity to Vanadate-sensitive ABCB1 (unknown origin).
T1 sequence (P08183 whole entry): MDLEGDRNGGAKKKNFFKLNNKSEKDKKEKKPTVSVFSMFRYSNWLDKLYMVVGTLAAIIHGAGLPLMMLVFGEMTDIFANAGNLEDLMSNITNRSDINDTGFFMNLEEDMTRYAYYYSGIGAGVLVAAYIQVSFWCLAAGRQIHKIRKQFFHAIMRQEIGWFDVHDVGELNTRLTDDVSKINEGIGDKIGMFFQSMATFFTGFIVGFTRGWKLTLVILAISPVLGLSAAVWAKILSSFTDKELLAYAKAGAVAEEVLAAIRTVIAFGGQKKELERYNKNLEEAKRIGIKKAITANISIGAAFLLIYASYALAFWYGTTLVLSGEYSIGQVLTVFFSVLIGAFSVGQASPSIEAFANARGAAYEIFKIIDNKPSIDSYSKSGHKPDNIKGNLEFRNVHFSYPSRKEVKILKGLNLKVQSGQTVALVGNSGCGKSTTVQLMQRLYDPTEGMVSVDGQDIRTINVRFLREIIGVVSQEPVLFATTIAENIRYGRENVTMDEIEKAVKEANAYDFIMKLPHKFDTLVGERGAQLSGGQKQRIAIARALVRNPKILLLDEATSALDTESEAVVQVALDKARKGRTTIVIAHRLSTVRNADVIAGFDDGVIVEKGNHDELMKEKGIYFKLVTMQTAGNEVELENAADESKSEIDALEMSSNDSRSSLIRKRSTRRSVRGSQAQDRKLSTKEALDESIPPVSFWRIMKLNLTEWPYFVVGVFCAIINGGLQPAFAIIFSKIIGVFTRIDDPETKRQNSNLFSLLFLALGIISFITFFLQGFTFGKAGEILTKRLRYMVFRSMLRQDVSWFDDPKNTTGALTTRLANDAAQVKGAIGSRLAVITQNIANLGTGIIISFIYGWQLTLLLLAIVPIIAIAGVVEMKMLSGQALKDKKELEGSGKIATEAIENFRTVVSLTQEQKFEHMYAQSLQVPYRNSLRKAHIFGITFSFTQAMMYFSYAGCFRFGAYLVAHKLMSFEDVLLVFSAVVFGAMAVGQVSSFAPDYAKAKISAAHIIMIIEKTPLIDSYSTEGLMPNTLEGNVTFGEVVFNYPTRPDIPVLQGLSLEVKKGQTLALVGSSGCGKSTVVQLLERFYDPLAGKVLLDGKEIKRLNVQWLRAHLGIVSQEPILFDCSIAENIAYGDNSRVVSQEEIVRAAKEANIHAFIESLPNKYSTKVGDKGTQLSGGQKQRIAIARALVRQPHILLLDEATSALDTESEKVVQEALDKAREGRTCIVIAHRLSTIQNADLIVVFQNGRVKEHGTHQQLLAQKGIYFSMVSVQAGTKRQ
The test system of another series is KB-V1. Nature of the series: Induction of apoptosis in human KBV1 cells assessed as early apoptotic cells at 1 uM after 48 hrs by Annexin V-FITC/propidium iodide staining based FACS analysis (reference value: 5.3%). Type of series: functional.
For series [2], the target named is T1, ATP-dependent translocase ABCB1. Nature of the series: Inhibition of ABCB1 in human KBV1 cells assessed as potentiation of doxorubicin-induced cytotoxicity by measuring doxorubicin resistance ratio at 50 nM after 72 hrs by MTT assay relative to parental KB-3-1 cells (reference value: 34). Type of series: cell-based. The following applies: kbv1, 72 h, 0.05 µM. The gist of the method: (§1)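 Cells were kept in drug-free DMEM with 10% FCS for 7 days before assay, then plated at 5000 cells/well for 24 h. Drug at various concentrations was added with a nontoxic fixed level of modulator for 72 h, and the read-out was MTT. IC50 came from fitted curves (≥3 experiments). RR = IC50 of the resistant line / IC50 of the parental line.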

For series [3] the target is unchanged. Nature of the series: Inhibition of ABCB1 in human NCI-ADR-RES cells assessed as potentiation of colchicine-induced cytotoxicity by measuring colchicine resistance ratio at 100 nM after 72 hrs by MTT assay relative to parental OVCAR8 cells (reference value: 59). It counts as cell-based. The following applies: ovcar-8, 72 h, 0.1 µM. The gist of the method:
as §1

The test system of another series is KB 3-1. Nature of the series: Induction of apoptosis in human KB-3-1 cells assessed as late apoptotic cells at 1 uM after 48 hrs by Annexin V-FITC/propidium iodide staining based FACS analysis (reference value: 5.8%). It counts as functional.
Series [4] concerns the target T1, ATP-dependent translocase ABCB1. Nature of the series: Induction of Vanadate-sensitive ABCB1 (unknown origin) assessed as ATPase activity by measuring concentration required for 50% maximal stimulation by Pgp-glo assay. The gist of the method:
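Vanadate-sensitive ABCB1 ATPase activity was measured with the Pgp-Glo system using […], across 0–1 μM test compound. Points are the mean of at least three independent experiments.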

In series [1], `COc1ccc2cc1Oc1ccc(cc1)C[C@H]1c3cc(c(OC)cc3CCN1C)Oc1c(OC)c(OC)c(OC)c3c1[C@H](C2)N(C)CC3` [HERNANDEZINE] displayed an inhibition constant Ki of 0.02 µM. For the same molecule, the Activity is 4.7% in the series on KB-V1, 4.4% in the series with KB 3-1 and “Dose-dependent effect” in series [4] (human). Moreover, the Ratio in series [2] is 9; in series [3] it was 23. Further, in series [4] (read-out: Activity), the EC50 stood at 0.02 µM.
